Assay results as given in ChEMBL document CHEMBL1156659, “Cycloartane triterpenoids from Astragalus bicuspis” (J Nat Prod, 2008).

What was measured:
Leishmania major = assay: Antileishmanial activity against Leishmania major DESTO promastigotes after 72 hrs; assay type: functional, organism-based
Summary of the method: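 Log-phase promastigotes grown at 22-25 °C in RPMI-1640 with 10% heat-inactivated FBS, seeded at 1 × 10^6 cells/mL. Compounds were taken from a 1 mg/mL stock (DMSO, then complete medium), serially diluted, and incubated 21-22 °C for 72 h. Viable parasites were counted microscopically in a Neubauer chamber, and IC50 was derived by curve fitting. Run in duplicate.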

NIH3T3 = assay: Cytotoxicity against mouse 3T3 cells after 72 hrs by MTT assay; assay type: cell-based
Summary of the method: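 Mouse fibroblasts were kept in DMEM with 5% FBS, penicillin and streptomycin at 37 °C under 5% CO2, seeded at 3 × 10^4 cells/mL, and left overnight. Fresh medium holding a compound concentration series was added for 72 h. MTT (2 mg/mL) was added for 4 h, then DMSO, and formazan was read at 540 nm. The value is the concentration giving 50% growth inhibition.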

[1] = Mus musculus, NIH3T3, 72 h, read-out: IC50

Row | SMILES | IC50 (Leishmania major) | IC50 (NIH3T3; [1]) | IC50 (NIH3T3; nih3t3)
1 | CO[C@H]1C[C@@H](C)[C@H]2[C@H](C[C@@]3(C)[C@@H]4C[C@H](O)[C@H]5C(C)(C)[C@@H](O[C@@H]6OC[C@@H](O)[C@@H](O)[C@H]6O)CC[C@@]56C[C@@]46CC[C@]23C)O1 | 93.65 µmol | 52.4 µM | –
2 | CC(C)(O)[C@@H]1CC[C@](C)([C@H]2[C@@H](O)C[C@@]3(C)[C@@H]4C[C@H](O)[C@H]5C(C)(C)[C@@H](O[C@@H]6OC[C@@H](O)[C@H](O)[C@H]6O)CC[C@@]56C[C@@]46CC[C@]23C)O1 | 56.51 µmol | – | 19.51 µmol
3 | CC(C)(O)[C@@H]1CC[C@](C)([C@@H]2[C@@H](O)C[C@@]3(C)[C@@H]4C[C@H](O)[C@H]5C(C)(C)[C@@H](O)CC[C@@]56C[C@@]46CC[C@]23C)O1 | 108 µM | > 100 µM | –
4 | C[C@@H]1C[C@@H]([C@H](O)CC2CC(=O)NC(=O)C2)C(=O)[C@@H](C)C1 [CYCLOHEXIMIDE] | – | – | 0.912 µmol

The next lines start with results.

Row | IC50 (Leishmania major) | SMILES | IC50 (NIH3T3; [1]) | IC50 (NIH3T3; nih3t3)
5 | 64.35 µmol | C[C@@H]1C[C@@]2(O[C@H]3C[C@@]4(C)[C@@H]5C[C@H](O)[C@H]6C(C)(C)[C@@H](O[C@@H]7OC[C@@H](O)[C@@H](O)[C@H]7O)CC[C@@]67C[C@@]57CC[C@]4(C)[C@@H]13)O[C@H](O)[C@]1(C)O[C@H]21 | > 100 µM | –
6 | 0.54 µmol | C[C@@H]1[C@H](O)[C@@H](C)/C=C/C=C/C=C/C=C/C=C/C=C/C=C/[C@H](O[C@@H]2O[C@H](C)[C@@H](O)[C@H](N)[C@@H]2O)C[C@@H]2O[C@](O)(C[C@@H](O)C[C@@H](O)[C@H](O)CC[C@@H](O)C[C@@H](O)CC(=O)O[C@H]1C)C[C@H](O)[C@H]2C(=O)O [AMPHOTERICIN B] | – | –
7 | 4.32 µmol | N=C(N)c1ccc(OCCCCCOc2ccc(C(=N)N)cc2)cc1 [PENTAMIDINE] | – | –
